Test results: ChEMBL document CHEMBL1149298, “Stereochemical studies of the monocyclic agouti-related protein (103-122) Arg-Phe-Phe residues: conversion of a melanocortin-4 receptor antagonist into an agonist and results in the discovery of a potent and selective melanocortin-1 agonist” (J Med Chem, 2004)

What was measured:
Melanocortin receptor 3 [1] = biological target: T1, Melanocortin receptor 3 (Mus musculus, UniProt P33033); experiment: Displacement of MT2 from mouse MC3R expressed in HEK293 cells; type: cell-based
T1 sequence (P33033 whole entry): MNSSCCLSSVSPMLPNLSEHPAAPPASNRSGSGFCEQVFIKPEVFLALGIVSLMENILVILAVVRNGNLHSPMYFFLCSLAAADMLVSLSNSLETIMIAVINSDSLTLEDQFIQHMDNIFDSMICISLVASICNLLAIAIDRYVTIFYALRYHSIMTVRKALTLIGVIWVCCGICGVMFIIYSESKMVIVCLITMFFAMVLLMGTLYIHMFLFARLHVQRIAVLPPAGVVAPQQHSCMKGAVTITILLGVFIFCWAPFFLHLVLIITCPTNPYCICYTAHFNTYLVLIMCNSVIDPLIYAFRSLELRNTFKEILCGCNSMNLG
In short: (§1)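 Antagonism was measured in the same CRE/β-galactosidase assay in HEK-293 cells stably expressing the mouse receptor, as the dose-dependent competitive shift of MTII agonist response. pA2 was obtained by Schild analysis and converted to Ki. Values are means of duplicate wells from at least three independent experiments, ± SEM.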

[2] = biological target: Melanocyte-stimulating hormone receptor (Mus musculus, UniProt Q01727); experiment: Agonist activity at mouse MC1R expressed in HEK293 cells by beta-galactosidase assay; type: functional, cell-based
Sequence of Melanocyte-stimulating hormone receptor (Q01727 whole entry): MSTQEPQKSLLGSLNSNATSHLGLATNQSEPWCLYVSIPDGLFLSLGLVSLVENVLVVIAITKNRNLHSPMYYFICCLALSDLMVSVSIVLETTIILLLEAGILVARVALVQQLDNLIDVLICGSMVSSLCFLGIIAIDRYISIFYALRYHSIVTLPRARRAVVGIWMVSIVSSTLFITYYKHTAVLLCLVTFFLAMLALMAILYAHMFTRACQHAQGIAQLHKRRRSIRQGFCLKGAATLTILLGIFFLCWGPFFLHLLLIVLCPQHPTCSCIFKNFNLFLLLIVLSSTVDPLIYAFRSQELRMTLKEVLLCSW

Melanocortin receptor 4 [3] = biological target: T2, Melanocortin receptor 4 (Mus musculus, UniProt P56450); experiment: Displacement of MT2 from mouse MC4R expressed in HEK293 cells; type: cell-based; in short: as §1
T2 sequence (P56450 whole entry): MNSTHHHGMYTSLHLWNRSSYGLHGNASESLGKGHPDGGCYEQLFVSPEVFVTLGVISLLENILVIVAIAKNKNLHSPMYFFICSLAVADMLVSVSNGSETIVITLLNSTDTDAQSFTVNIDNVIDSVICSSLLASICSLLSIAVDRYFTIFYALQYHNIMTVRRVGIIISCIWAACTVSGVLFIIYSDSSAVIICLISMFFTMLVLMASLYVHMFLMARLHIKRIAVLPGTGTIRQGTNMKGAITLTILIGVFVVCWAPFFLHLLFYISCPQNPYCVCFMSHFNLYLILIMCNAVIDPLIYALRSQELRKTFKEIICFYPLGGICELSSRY

Melanocortin receptor 5 = Melanocortin receptor 5 (Mus musculus, UniProt P41149); experiment: Agonist activity at mouse MC5R expressed in HEK293 cells by beta-galactosidase assay; type: functional, cell-based
Sequence of Melanocortin receptor 5 (P41149 whole entry): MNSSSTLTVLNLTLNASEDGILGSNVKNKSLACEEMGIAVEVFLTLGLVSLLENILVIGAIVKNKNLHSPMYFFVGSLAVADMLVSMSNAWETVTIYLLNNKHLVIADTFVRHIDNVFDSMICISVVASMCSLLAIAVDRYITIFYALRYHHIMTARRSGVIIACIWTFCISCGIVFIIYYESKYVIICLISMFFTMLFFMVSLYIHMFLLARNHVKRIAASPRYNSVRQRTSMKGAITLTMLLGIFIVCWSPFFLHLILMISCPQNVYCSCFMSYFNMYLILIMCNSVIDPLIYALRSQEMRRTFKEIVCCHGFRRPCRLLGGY

Mus musculus [4] = species: Mus musculus; experiment: Selectivity for mouse MC1R over mouse MC5R
Mus musculus [5] = species: Mus musculus; experiment: Selectivity for mouse MC1R over mouse MC3R
Melanocortin receptor 3 [6] = biological target: T1, Melanocortin receptor 3; experiment: Agonist activity at mouse MC3R expressed in HEK293 cells by beta-galactosidase assay; type: functional, cell-based
Mus musculus [7] = species: Mus musculus; experiment: Selectivity for mouse MC1R over mouse MC4R
Melanocortin receptor 4 [8] = biological target: T2, Melanocortin receptor 4; experiment: Agonist activity at mouse MC4R expressed in HEK293 cells by beta-galactosidase assay; type: functional, cell-based
[9] = biological target: Melanocortin receptor 3 (Mus musculus) (UniProt P33033); experiment: Agonist activity at mouse MC3R expressed in HEK293 cells by beta-galactosidase assay at 100 uM relative to forskolin; type: functional, cell-based; details: filed as agonist
Sequence of Melanocortin receptor 3 (Mus musculus) (P33033 whole entry): as the sequence (P33033 whole entry) above

[10] = biological target: Melanocortin receptor 4 (Mus musculus) (UniProt P56450); experiment: Agonist activity at mouse MC4R expressed in HEK293 cells by beta-galactosidase assay at 100 uM relative to forskolin; type: functional, cell-based; details: filed as agonist
Sequence of Melanocortin receptor 4 (Mus musculus) (P56450 whole entry): as the sequence (P56450 whole entry) above

| pA2 (Melanocortin receptor 3 [1]) | EC50 [2] | pA2 (Melanocortin receptor 4 [3]) | EC50 (Melanocortin receptor 5) | Selectivity ratio (Mus musculus [4]) | Selectivity ratio (Mus musculus [5]) | EC50 (Melanocortin receptor 3 [6]) | Selectivity ratio (Mus musculus [7]) | EC50 (Melanocortin receptor 4 [8]) | Activity [9] | Activity [10] | Compound |
| --- | --- | --- | --- | --- | --- | --- | --- | --- | --- | --- | --- |
| 6.15 | 0.96 µM (agonist) | 6.92 | > 100 µM (agonist) |  |  |  |  |  |  |  | CC(C)C[C@H](NC(=O)[C@H](CCCCN)NC(=O)[C@H](CCCNC(=N)N)NC(=O)[C@H](C)NC(=O)[C@H](Cc1ccc(O)cc1)NC(=O)[C@@H]1CSSC[C@H](NC(=O)[C@H](Cc2ccc(O)cc2)NC(=O)[C@H](C)NC(=O)[C@@H](NC(=O)[C@H](C)NC(=O)[C@H](C)NC(=O)[C@@H]2CCCN2C(=O)[C@@H](N)CC(=O)O)[C@@H](C)O)C(=O)N[C@@H](CCCNC(=N)N)C(=O)N[C@@H](Cc2ccccc2)C(=O)N[C@H](Cc2ccccc2)C(=O)N[C@@H](CC(N)=O)C(=O)N[C@@H](C)C(=O)N[C@@H](Cc2ccccc2)C(=O)N1)C(=O)O (stereo in doubt; 1) |
|  | 0.064 µM (agonist) |  | 11.4 µM (agonist) | 180 | 990 | 63.3 µM (agonist) | 98 | 6.24 µM (agonist) |  |  | CC(C)C[C@H](NC(=O)[C@H](CCCCN)NC(=O)[C@H](CCCNC(=N)N)NC(=O)[C@H](C)NC(=O)[C@H](Cc1ccc(O)cc1)NC(=O)[C@@H]1CSSC[C@H](NC(=O)[C@H](Cc2ccc(O)cc2)NC(=O)[C@H](C)NC(=O)[C@@H](NC(=O)[C@H](C)NC(=O)[C@H](C)NC(=O)[C@@H]2CCCN2C(=O)[C@@H](N)CC(=O)O)[C@@H](C)O)C(=O)N[C@@H](CCCNC(=N)N)C(=O)N[C@H](Cc2ccccc2)C(=O)N[C@H](Cc2ccccc2)C(=O)N[C@@H](CC(N)=O)C(=O)N[C@@H](C)C(=O)N[C@@H](Cc2ccccc2)C(=O)N1)C(=O)O |
|  | 0.12 µM (agonist) |  | 2.22 µM (agonist) |  |  | 13.7 µM (agonist) |  | 3.7 µM (agonist) |  |  | CC(C)C[C@H](NC(=O)[C@H](CCCCN)NC(=O)[C@H](CCCNC(=N)N)NC(=O)[C@H](C)NC(=O)[C@H](Cc1ccc(O)cc1)NC(=O)[C@@H]1CSSC[C@H](NC(=O)[C@H](Cc2ccc(O)cc2)NC(=O)[C@H](C)NC(=O)[C@@H](NC(=O)[C@H](C)NC(=O)[C@H](C)NC(=O)[C@@H]2CCCN2C(=O)[C@@H](N)CC(=O)O)[C@@H](C)O)C(=O)N[C@@H](CCCNC(=N)N)C(=O)N[C@@H](Cc2ccccc2)C(=O)N[C@H](Cc2ccccc2)C(=O)N[C@@H](CC(N)=O)C(=O)N[C@@H](C)C(=O)N[C@@H](Cc2ccccc2)C(=O)N1)C(=O)O (stereo in doubt; 4) |
| 6.14 | 0.093 µM (agonist) | 6.56 | 1.41 µM (agonist) |  |  |  |  |  | 50% | 75% | CC(C)C[C@H](NC(=O)[C@H](CCCCN)NC(=O)[C@H](CCCNC(=N)N)NC(=O)[C@H](C)NC(=O)[C@H](Cc1ccc(O)cc1)NC(=O)[C@@H]1CSSC[C@H](NC(=O)[C@H](Cc2ccc(O)cc2)NC(=O)[C@H](C)NC(=O)[C@@H](NC(=O)[C@H](C)NC(=O)[C@H](C)NC(=O)[C@@H]2CCCN2C(=O)[C@@H](N)CC(=O)O)[C@@H](C)O)C(=O)N[C@@H](CCCNC(=N)N)C(=O)N[C@H](Cc2ccccc2)C(=O)N[C@@H](Cc2ccccc2)C(=O)N[C@@H](CC(N)=O)C(=O)N[C@@H](C)C(=O)N[C@@H](Cc2ccccc2)C(=O)N1)C(=O)O |
|  | 1.75 µM (agonist) |  | 4.6 µM (agonist) |  |  | 5.51 µM (agonist) |  | 8.3 µM (agonist) |  |  | CC(C)C[C@H](NC(=O)[C@H](CCCCN)NC(=O)[C@H](CCCNC(=N)N)NC(=O)[C@H](C)NC(=O)[C@H](Cc1ccc(O)cc1)NC(=O)[C@@H]1CSSC[C@H](NC(=O)[C@H](Cc2ccc(O)cc2)NC(=O)[C@H](C)NC(=O)[C@@H](NC(=O)[C@H](C)NC(=O)[C@H](C)NC(=O)[C@@H]2CCCN2C(=O)[C@@H](N)CC(=O)O)[C@@H](C)O)C(=O)N[C@H](CCCNC(=N)N)C(=O)N[C@H](Cc2ccccc2)C(=O)N[C@@H](Cc2ccccc2)C(=O)N[C@@H](CC(N)=O)C(=O)N[C@@H](C)C(=O)N[C@@H](Cc2ccccc2)C(=O)N1)C(=O)O |
|  | 6.33 µM (agonist) |  | 18.3 µM (agonist) |  |  |  |  | 37.7 µM (agonist) | 70% |  | CC(C)C[C@H](NC(=O)[C@H](CCCCN)NC(=O)[C@H](CCCNC(=N)N)NC(=O)[C@H](C)NC(=O)[C@H](Cc1ccc(O)cc1)NC(=O)[C@@H]1CSSC[C@H](NC(=O)[C@H](Cc2ccc(O)cc2)NC(=O)[C@H](C)NC(=O)[C@@H](NC(=O)[C@H](C)NC(=O)[C@H](C)NC(=O)[C@@H]2CCCN2C(=O)[C@@H](N)CC(=O)O)[C@@H](C)O)C(=O)N[C@H](CCCNC(=N)N)C(=O)N[C@@H](Cc2ccccc2)C(=O)N[C@@H](Cc2ccccc2)C(=O)N[C@@H](CC(N)=O)C(=O)N[C@@H](C)C(=O)N[C@@H](Cc2ccccc2)C(=O)N1)C(=O)O |
|  | 3.75 µM (agonist) |  | 13.2 µM (agonist) |  |  | 22.6 µM (agonist) |  | 21.5 µM (agonist) |  |  | CC(C)C[C@H](NC(=O)[C@H](CCCCN)NC(=O)[C@H](CCCNC(=N)N)NC(=O)[C@H](C)NC(=O)[C@H](Cc1ccc(O)cc1)NC(=O)[C@@H]1CSSC[C@H](NC(=O)[C@H](Cc2ccc(O)cc2)NC(=O)[C@H](C)NC(=O)[C@@H](NC(=O)[C@H](C)NC(=O)[C@H](C)NC(=O)[C@@H]2CCCN2C(=O)[C@@H](N)CC(=O)O)[C@@H](C)O)C(=O)N[C@H](CCCNC(=N)N)C(=O)N[C@H](Cc2ccccc2)C(=O)N[C@H](Cc2ccccc2)C(=O)N[C@@H](CC(N)=O)C(=O)N[C@@H](C)C(=O)N[C@@H](Cc2ccccc2)C(=O)N1)C(=O)O |
|  | 5.27 µM (agonist) |  | 19.8 µM (agonist) |  |  |  |  | 8.33 µM (agonist) | 70% |  | CC(C)C[C@H](NC(=O)[C@H](CCCCN)NC(=O)[C@H](CCCNC(=N)N)NC(=O)[C@H](C)NC(=O)[C@H](Cc1ccc(O)cc1)NC(=O)[C@@H]1CSSC[C@H](NC(=O)[C@H](Cc2ccc(O)cc2)NC(=O)[C@H](C)NC(=O)[C@@H](NC(=O)[C@H](C)NC(=O)[C@H](C)NC(=O)[C@@H]2CCCN2C(=O)[C@@H](N)CC(=O)O)[C@@H](C)O)C(=O)N[C@H](CCCNC(=N)N)C(=O)N[C@@H](Cc2ccccc2)C(=O)N[C@H](Cc2ccccc2)C(=O)N[C@@H](CC(N)=O)C(=O)N[C@@H](C)C(=O)N[C@@H](Cc2ccccc2)C(=O)N1)C(=O)O |
